# Assay results collected from several papers.
Compound,assay,test system,setting,quantity,value
N=c1c2c(-c3ccccc3)c(-c3ccccc3)n(Cc3ccccc3)c2ncn1[C@H]1CC[C@H](O)CC1,metabolic stability,"monkey, hepatocytes","1 µM, 4 h",compound remaining,119%
O=C(O)c1ccc(OC(=O)N2CCC(CCn3ccc4ccc(F)cc43)CC2)cc1,HPLC,,,chromatographic logP,3.6
Nc1nc(-c2ccccc2)nc2[nH]nc(Nc3ccc(C(F)(F)F)cc3)c12,,"mouse, plasma","oral, 100 mg/kg, 6 h",concentration,802 ng/mL
O=C(O)c1cccc(OC(=O)N2CCC(CCn3ccc4ccc(F)cc43)CC2)c1,HPLC,,,chromatographic logP,3.6
C[C@]12CC[C@H](n3ccnc3)CC1=CC[C@@H]1[C@@H]2CC[C@]2(C)C(n3cnc4ccccc43)=CC[C@@H]12.Cl.Cl,,"male CD-1 mouse, plasma","intravenous, 1 mg/kg",half-life,17.5 h
Cc1ccccc1C(=O)NN=Cc1ccc(O)c(Br)c1,,"mouse, plasma","intravenous, 1.6 mg/kg",half-life,1.24 h
Cc1cc(C)nc(Nc2ncc(C(=O)NCCc3c(C)[nH]c4ccccc34)cn2)c1,metabolic stability,"dog, liver microsomes",1 µM,microsomal CLint,72 µL/min/mg
C=C[C@H]1CN2CC[C@H]1C[C@H]2[C@H](O)c1ccnc2ccccc12,,water,,logP,2.68
CC(C)[C@H]1C(=O)N[C@@H](CCCN=C(N)N)C(=O)NCC(=O)N[C@@H](CC(=O)O)C(=O)N[C@H](Cc2ccccc2)C(=O)N1C,,,,logP,-2
Cc1ccncc1OC(=O)NCCCCCn1ccc2ccc(F)cc21,HPLC,,,chromatographic logP,2.7
CC[C@H]1CN2CC[C@H]1C[C@H]2[C@H](O)c1ccnc2ccc(OC)cc12,,water,,logP,3.07
NCC(=O)Nc1ccc(-n2nc(C(F)(F)F)cc2-c2ccc3c(ccc4ccccc43)c2)cc1,,"mouse, plasma","oral, 80 mg/kg",half-life,22 h
O=C(OC(C(F)(F)F)C(F)(F)F)N1CCN(Cc2ccc(C(F)(F)F)cc2N2CCCC2)CC1,HPLC,,,chromatographic logP,7.4
CN[C@H](CC(C)C)C(=O)N[C@H]1C(=O)N[C@@H](CC(N)=O)C(=O)N[C@H]2C(=O)NC3C(=O)N[C@H](C(=O)N[C@H](C(=O)NCCC[N+](C)(C)C)c4cc(O)cc(O)c4-c4cc3ccc4O)[C@H](O)c3ccc(c(Cl)c3)Oc3cc2cc(c3OC2OC(CO)C(O)[C@H](O)[C@@H]2O[C@H]2CC(C)(NCc3ccc(-c4ccc(Cl)cc4)cc3)[C@H](O)[C@H](C)O2)Oc2ccc(cc2Cl)[C@H]1O (some centres unmarked),,"mouse, plasma","intravenous, 50 mg/kg",half-life,6.2 h
CCN(CC)CCCC[C@H](NC(=O)[C@H](CC(C)C)NC(=O)[C@H](C)NC(=O)[C@H](Cc1ccccc1)NC(=O)c1ccc(C(C)(C)C)cc1)C(=O)N[C@@H](CO)C(=O)OC,,"male Swiss mouse, blood","intravenous, 3 mg/kg",half-life,0.09 h
C[C@]12CC[C@H](O)CC1=CC[C@@H]1[C@@H]2CC[C@]2(C)C(n3cnc4ccccc43)=CC[C@@H]12.Cl,,"mouse, plasma","intravenous, 1 mg/kg",half-life,1.02 h
NC(=O)c1cccc(-c2cccc(OC(=O)NC3CCCCC3)c2)c1,HPLC,,,chromatographic logP,2
